# Source: PubChem BioAssay
# Most compounds without a hit are left out; they make up all but 1.9% or so of the library.
# NR1D1 modulator: modulators of Rev-erb alpha DNA binding, primary screen, biochemical, FITC-DNA, fluorescence polarization, uHTS | Rev-erbα–FITC-DNA binding, 90 min | activity, % at 10 µM | 0.79% of 370,000 active | AID 1259318, 2017;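 active = activity above about 14%, limit read from the data; passing the limit was not always enough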;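 also: 0% = DMSO wells with 35 nM protein and 100% = DMSO wells with 750 nM protein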
# NR2E3 ag-1: inhibitors of NR2E3-RetCOR corepressor binding, primary screen, NR2E3 agonist project, biochemical, TR-FRET, GST-NR2E3, biotin-RetCOR; Photoreceptor-specific nuclear receptor (Homo sapiens), Q9Y5X4; 1536-well; inhibition of corepressor binding, % at 4.78 µM; 0.12% of 320,000 active;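 active = percent inhibition above the cutoff of mean plus 3 SD of all tested compounds, set per screening campaign, cut at about 20% in these data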;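 also: 0% = DMSO wells and 100% = biotin wells as full block of FRET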
# Target sequence (Q9Y5X4 whole entry, looked up): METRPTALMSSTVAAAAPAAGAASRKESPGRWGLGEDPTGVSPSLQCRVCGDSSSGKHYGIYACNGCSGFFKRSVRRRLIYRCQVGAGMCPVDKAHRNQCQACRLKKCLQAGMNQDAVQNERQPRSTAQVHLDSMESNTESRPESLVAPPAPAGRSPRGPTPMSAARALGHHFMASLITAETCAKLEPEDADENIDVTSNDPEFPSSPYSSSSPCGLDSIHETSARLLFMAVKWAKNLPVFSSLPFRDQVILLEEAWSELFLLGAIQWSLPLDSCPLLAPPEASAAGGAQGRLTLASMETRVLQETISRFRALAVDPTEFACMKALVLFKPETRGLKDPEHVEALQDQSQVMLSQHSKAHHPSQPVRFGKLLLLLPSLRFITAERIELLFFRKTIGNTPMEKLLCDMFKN
#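 Material: NR2E3–RetCOR corepressor complex / Incubation: Compound–protein incubation for 5 h at 4 °C / Dosing: compound at 4.8 µM, single dose / Detection: time-resolved FRET / Benchmarks: high control biotin, low control 0.6% DMSO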
# MT1-MMP act inh: blockers of MT1-MMP proenzyme processing, primary screen, HT1080 RFP-PRO-GFP cells, GFP/RFP fluorescence | GFP/RFP ratio change, % at 20 µM | 0.061% of 360,000 active | GFP/RFP ratio fluorescence, overnight; percent of plate control window, DMSO zero;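 active = GFP/RFP ratio change of at least 30% with cell ATP level not reduced by more than half and red fluorescence within 50% of control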
#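 Material: RFP-PRO-GFP reporter HT1080 cells. Dosing: single-point 20 µM compound, 1% DMSO. Controls: DMSO and RFP-L50D-GFP cell wells. Timing: cells overnight before dosing, compound overnight, 37 °C, 5% CO2. Measure: GFP/RFP fluorescence ratio.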
# NR2E3 ag-2: NR2E3 agonists in two-hybrid cells, primary screen, cell-based, luminescence, CHO-S, Gal4-NCOR/VP16-NR2E3; Photoreceptor-specific nuclear receptor (Homo sapiens), Q9Y5X4; luciferase; inhibition of corepressor binding, % at 3.98 µM; 0.35% of 360,000 active;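 active = inhibition above the mean of all tested compounds plus 3 SD, cut at about 70% in these data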;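 also: 0% = DMSO with NR2E3 transfected cells and 100% = cells lacking NR2E3 construct; higher means lower luciferase signal from less NR2E3 corepressor binding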
# PG9 Ab binder: binders of HIV-1 gp120 antibody PG9, primary screen, biochemical, TR-FRET; HIV-1 gp120 / PG9 antibody interaction; TR-FRET gp120-PG9 antibody binding; inhibition, % at 6.7 µM; 0.43% of 360,000 active; AID 624416, 2012; in the data active = inhibition above about 8.5%
# SKN-1 block: suppressors of acrylamide-induced Pgst-4::GFP reporter in worms, primary screen, SKN-1 inhibitor project, whole organism, uHTS, GFP/RFP fluorescence ratio, strain VP596. C. elegans VP596 Pgst-4::GFP/RFP ratio, 24 h. inhibition, % at 21.8 µM. 0.49% of 360,000 active. AID 624304, 2012;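 active = interference check ratio from 0.5 to 1.5 plus GFP to RFP signal ratio inhibition reaching or exceeding a fixed threshold, cut at about 30% in these data, passing the limit was not always enough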
# NR2E3 ag confirm-1: NR2E3 agonists, confirmation, biochemical, TR-FRET. 39% of 360 active. activation (reported as inhibition), % at 3.98 µM. cell-free NR2E3 corepressor release, 5 h. AID 2379, 2010. shares compounds with NR2E3 ag-1; in the data active = activation above about 20%
# PPARg-NCOR2 ag: agonists of PPARg-NCOR2 corepressor interaction, counter-screen for NR2E3 agonist project, biochemical, TR-FRET | inhibition, % at 3.98 µM | shares compounds with NR2E3 ag-1 | TR-FRET PPARg-NCOR2 coregulator interaction | 45% of 360 active; in the data active = inhibition above about 20%;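 also: 0% = DMSO vehicle and 100% = wells without protein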
# NR2E3 ag confirm-2: NR2E3 agonist confirmation in cells, cell-based, luminescence, CHO-S two-hybrid | inhibition, % at 3.98 µM | 51% of 2,300 active | AID 624378, 2012 | shares compounds with NR2E3 ag-2 | CHO-S mammalian two-hybrid NR2E3-NCOR, luciferase luminescence;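 active = average inhibition above a cutoff equal to the mean inhibition of all tested compounds plus one SD, cut at about 70% in these data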;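 also: 0% = DMSO in NR2E3 cells and 100% = DMSO in cells lacking NR2E3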
# VP16 counter: GAL4-VP16 reporter modulators, confirmation, counter-screen for NR2E3 agonist project, cell-based, luminescence, CHO-S, high throughput. CHO-S GAL4-VP16 luciferase reporter. AID 624379, 2012. inhibition, % at 3.98 µM. shares compounds with NR2E3 ag-2. 29% of 2,300 active;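 active = mean inhibition above a cutoff equal to the average over all tested compounds plus one standard deviation, cut at about 70% in these data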;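 also: luciferase from a UAS reporter driven by GAL4-VP16 transactivation; 0% = DMSO with VP16-transfected cells and 100% = DMSO with cells lacking VP16; higher means less reporter light so more repression of VP16 activity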
# The depositor's hits bear a star; . = no result shown.
SMILES,NR1D1 modulator,NR2E3 ag-1,MT1-MMP act inh,NR2E3 ag-2,PG9 Ab binder,SKN-1 block,NR2E3 ag confirm-2,VP16 counter,others
COC1C(OC(=O)c2ccc(C)[nH]2)C(O)C(Oc2ccc3c(O)c(NC(=O)c4ccc(O)c(CC=C(C)C)c4)c(=O)oc3c2Cl)OC1(C)C (stereo not drawn),-3,2,1,81*,-1,7,-32,31,
O=c1[nH]c(=S)[nH]c(O)c1N=Nc1ccc2c(c1)OCO2,7,-8,1,-12,-16,20,.,.,
O=[N+]([O-])c1ccc(N2CCOCC2)c2cccnc12,5,-2,5,-9,-2,3,.,.,
O=c1[nH]c(O)c(N=Nc2ccc3c(c2)OCCO3)c(=O)[nH]1,22,-2,-6,69,-8,17,42,37,
CCOC(=O)C1=C(C(=O)OCC)C2(c3ccccc3)c3ccccc3C1(C)N2C (stereo not drawn),2,.,.,.,-1,.,.,.,
CN(C)c1ccc(-[n+]2c(-c3ccccc3)cc(-c3ccccc3)cc2-c2ccccc2)cc1,1,.,-6,51,1,-20,96*,65,
CC(C)(O)C(Cl)(Cl)Cl,-2,.,.,.,.,.,.,.,
COC(=O)C[C@]1(C(=O)OC)CN(C#N)N(c2ccc(Cl)cc2)C12c1ccccc1-c1ccccc12,3,2,-19,89*,1,8,80*,21,
Cn1ncnc2c(=O)n(C)c(=O)nc1-2,.,32*,-27,104*,.,-2,98*,97*,NR2E3 ag confirm-1=36*;PPARg-NCOR2 ag=66*
C=CCCC(NC(=O)OCc1ccccc1)P(=O)(Oc1ccccc1)Oc1ccccc1 (stereo not drawn),-8,.,.,.,.,.,.,.,
COC(=O)C1C(c2ccc(I)cc2)CC2CCC1N2C (stereo not drawn),5,.,.,.,1,.,.,.,
CN1CC(CNC(=O)OCc2ccccc2)CC2c3cccc4c3c(cn4C)CC21 (stereo not drawn),6,.,.,.,.,.,.,.,
Cc1ccc(-c2cc(-c3ccc(C)cc3)[n+](-c3ccccc3)c(-c3ccc(C)cc3)c2)cc1,.,2,-14,100*,.,11,100*,96*,
O=[N+]([O-])c1ccc(N2CCOCC2)c2c1no[n+]2[O-],15,.,-157,58,-4,21,59,56,
Cn1nc(-c2ccc(OCC(=O)N3CCN(Cc4ccccc4)CC3)cc2)c2ccccc2c1=O,2,-5,12,71*,-2,-11,68,59,
